Laboratory results from publication PMC8969127 (Molecular Pharmacology, 2022).
Entries after “also recorded” stand apart in the source; their conditions may differ. Where two headings read alike, the source gives them in different places.

Key:
CatSper [1] = target: T1, CatSper (Homo sapiens, UniProt Q7RTX7+Q86XQ3+Q8NEC5+Q96P56); assay: Human sperm calcium influx assay, activation; type: cell-based; settings: for Emax: read-out: Emax, %, Steroid Alone; for effect on [Ca2+]i as activator: concentrations up to 10 µM; for fold less potent than PROG (calcium influx): relative to PROG; for fold lower activity than the corresponding pregnanolones (10–11): hydroxylation of the 21 position; for Emax, %, Steroid Alone: percent of response to saturating PROG (3 µM)
How it was run: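 Semen from healthy donors was liquefied at 37 °C, washed twice in low pH/low K+ buffer (pH 6.7, 0.2 mM CaCl2), then loaded with 10 µM Fluo-4-AM plus 1 mM probenecid, 30 min, room temperature, dark. On FLIPR, buffer was added first, then openers 2 min later. Fluorescence was read for 7 min at 2-s intervals. EC50 came from 8-point, 3-fold dilutions in duplicate, peak height, four-parameter fit. Emax is relative to 3 µM progesterone. Activators were retested with 30 µM mibefradil.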

CatSper [2] = target: T1, CatSper; settings: read-out: EC50, patch-clamp electrophysiology; ref Lishko et al., 2011; cited from earlier work
CatSper [3] = target: T1, CatSper; settings: read-out: EC50, rapid-mixing calcium fluorimetry; ref Strunker et al., 2011; cited from earlier work
CatSper [4] = target: T1, CatSper; type: cell-based; settings: for IC50: human sperm
CatSper [5] = target: T1, CatSper; assay: Activator concentration-response curves in the presence of increasing inhibitor; type: cell-based
How it was run: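 Washed human donor sperm in low pH/low K+ buffer (pH 6.7) were loaded with 10 µM Fluo-4-AM plus 1 mM probenecid, 30 min, room temperature, dark. FLIPR read: ex 470–495/em 515–575 nm. Activator concentration-response curves were run with increasing concentrations of competitive antagonist, added 2 min before the activator. Activator EC50 values were taken from maximal peak height (four-parameter fit). pKB came from Schild regression.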

human sperm = assay: Computer-assisted sperm analysis; type: cell-based; settings: for effect on total and progressive sperm motility: up to 30 µM
How it was run: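 Donor semen was liquefied ≥40 min at 37 °C, then swim-up in HAM's F10 for 1 h at 37 °C, 5% CO2. Cells were adjusted to 10x10^6/mL and capacitated in HAM's F10 with 5% BSA and 15 mM NaHCO3 at 37 °C, 5% CO2, with test compound or DMSO. HAM was induced with 100 nM progesterone or 100 nM PGE1. CASA at 37 °C used ≥10 fields, ≥200 cells. Motility classes came from VAP/VSL/VCL-derived LIN and STR, normalized to vehicle controls, ≥3 experiments.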

[6] = pEC50, calcium influx, Steroid Alone, human sperm, mean ±SD
[7] = KB, Leff-Dougall analysis, averaged across the activators, PROG, PGE1 and l-sirenin
[8] = Leff-Dougall pKB, opener PGE1, from IC50, mean ± SD
[9] = Leff-Dougall pKB, opener PROG, from IC50, mean ± SD
[10] = Leff-Dougall pKB, opener l-Sirenin, from IC50, mean ± SD
[11] = pIC50, inhibition of PGE1-induced calcium influx, opener 10 nM PGE1 (EC80), mean ±SD
[12] = pIC50, inhibition of l-sirenin-induced calcium influx, opener 3 µM l-sirenin (EC80), mean ±SD
[13] = Schild pKB, opener PGE1, mean ± standard error
[14] = Schild pKB, opener PROG, mean ± standard error
[15] = Schild pKB, opener l-Sirenin, mean ± standard error
[16] = average pKB, Schild analysis, averaged across the activators, PROG, PGE1 and l-sirenin, mean ±SD

Compound: CC(=O)[C@H]1CC[C@H]2[C@@H]3CCC4=CC(=O)CC[C@]4(C)[C@H]3CC[C@]12C [compound 1, progesterone]
- EC50 (CatSper [1]; EC50, increase of [Ca2+]i in human sperm): 0.0037 µM
- EC50 (CatSper [1]; [6]): 0.00372 µM
- Emax (CatSper [1]): 111%
- time at which the calcium signal peaked (CatSper [1]; then decayed slowly for up to 300 seconds): ~100 s
- EC50 (CatSper [2]): 0.0077 µM
- EC50 (CatSper [3]): 0.042 µM

Compound: CC(=O)O[C@]1(C(C)=O)CC[C@H]2[C@@H]3C[C@H](C)C4=CC(=O)CC[C@]4(C)[C@H]3CC[C@@]21C [compound 4, medroxyprogesterone acetate]
- effect on [Ca2+]i as activator (CatSper [1]; listed as MPA): little effect on [Ca^2+]i; also recorded: negligible activity
- EC50 (CatSper [1]; [6]): > 10 µM
- Emax (CatSper [1]): 17%
- Kb (CatSper [4]; [7]): 1.6 µM
- Kb (CatSper [4]; [8]): 1 µM
- Kb (CatSper [4]; [9]): 0.692 µM
- Kb (CatSper [4]; [10]): 6.31 µM
- Kb (CatSper [4]; mean pKB, Leff-Dougall analysis, averaged across the activators, PROG, PGE1 and l-sirenin, mean ±SD): 1.66 µM
- IC50 (CatSper [4]; [11]): 9.77 µM
- IC50 (CatSper [4]; [12]): 6.17 µM
- Kb (CatSper [5]; [13]): 4.17 µM
- Kb (CatSper [5]; [14]): 0.646 µM
- Kb (CatSper [5]; [15]): 6.03 µM
- Kb (CatSper [5]; [16]): 2.51 µM
- effect on total and progressive sperm motility (human sperm; CASA, human sperm): reduced total and progressive motility at 30 µM but not at lower concentrations

Compound: C#C[C@]1(O)CC[C@H]2[C@@H]3CCC4=CC(=O)CC[C@@H]4[C@H]3CC[C@@]21CC [compound 5, levonorgestrel]
- EC50 (CatSper [1]): > 10 µM
- effect on [Ca2+]i as activator (CatSper [1]): negligible activity
- Emax (CatSper [1]): 15%
- Kb (CatSper [4]; [7]): 4.5 µM
- Kb (CatSper [4]; [8]): 3.16 µM
- Kb (CatSper [4]; [9]): 3.39 µM
- Kb (CatSper [4]; [10]): 8.51 µM
- IC50 (CatSper [4]; [11]): 30.2 µM
- IC50 (CatSper [4]; [12]): 81.3 µM
- Kb (CatSper [5]; [13]): 437 µM
- Kb (CatSper [5]; [14]): 0.158 µM
- Kb (CatSper [5]; [15]): 56.2 µM
- Kb (CatSper [5]; [16]): 15.8 µM
- effect on total and progressive sperm motility (human sperm; CASA, human sperm): no significant effect

Compound: C[C@]12CCC(=O)C=C1CC[C@@H]1[C@@H]2[C@@H](O)C[C@]2(C=O)[C@@H](C(=O)CO)CC[C@@H]12 [compound 6, aldosterone]
- effect on [Ca2+]i as activator (CatSper [1]): did not increase [Ca^2+]i; also recorded: negligible activity
- Kb (CatSper [4]; [7]): 5.1 µM
- Kb (CatSper [4]; [8]): 6.03 µM
- Kb (CatSper [4]; [9]): 3.47 µM
- Kb (CatSper [4]; [10]): 6.46 µM
- IC50 (CatSper [4]; [11]): 57.5 µM
- IC50 (CatSper [4]; [12]): 61.7 µM
- Kb (CatSper [5]; [13]): 724 µM
- Kb (CatSper [5]; [14]): 4.17 µM
- Kb (CatSper [5]; [15]): 15.1 µM
- Kb (CatSper [5]; [16]): 36.3 µM
- effect on total and progressive sperm motility (human sperm; CASA, human sperm): no significant effect

Compound: CC(=O)C1(O)CCC2C3CCC4=CC(=O)CCC4(C)C3CCC21C (stereo not drawn) [compound 25, 17α-hydroxyprogesterone]
- EC50 (CatSper [1]; [6]): 0.0105 µM
- Emax (CatSper [1]): 115%
- fold less potent than PROG (calcium influx) (CatSper [1]): threefold

Compound: C[C@]12CC[C@@H](O)C[C@H]1CC[C@@H]1[C@@H]2CC[C@]2(C)[C@@H](C(=O)CO)CC[C@@H]12 [compound 26, 3α,5β-THDOC]
- pEC50, calcium influx, Steroid Alone (CatSper [1]; human sperm, mean ±SD): 5.80 ± 0.26
- fold lower activity than the corresponding pregnanolones (10–11) (CatSper [1]): threefold
- Emax, %, Steroid Alone (CatSper [1]): 100%
- fold less potent than PROG (calcium influx) (CatSper [1]): ≥ 240 fold

Compound: C[C@]12CC[C@@H](O)C[C@@H]1CC[C@@H]1[C@@H]2CC[C@]2(C)[C@@H](C(=O)CO)CC[C@@H]12 [compound 27, 3α,5α-THDOC]
- pEC50, calcium influx, Steroid Alone (CatSper [1]; human sperm, mean ±SD): 6.05 ± 0.21
- fold lower activity than the corresponding pregnanolones (10–11) (CatSper [1]): threefold
- Emax, %, Steroid Alone (CatSper [1]): 96%
- fold less potent than PROG (calcium influx) (CatSper [1]): ≥ 240 fold

Compound: CC(=O)[C@H]1[C@H](O)C[C@H]2[C@@H]3CCC4=CC(=O)CC[C@]4(C)[C@H]3CC[C@@]21C [compound 28, 16α-hydroxyprogesterone]
- pEC50, calcium influx, Steroid Alone (CatSper [1]; human sperm, mean ±SD): 6.77 ± 0.18
- Emax, %, Steroid Alone (CatSper [1]): 106%
- fold less potent than PROG (calcium influx) (CatSper [1]): 46 fold

Compound: CC(=O)O[C@]1(C(C)=O)CC[C@H]2[C@@H]3CCC4=CC(=O)CC[C@]4(C)[C@H]3CC[C@@]21C [compound 29, 17α-acetoxyprogesterone]
- Emax, %, Steroid Alone (CatSper [1]): 31%

Compound: CC(=O)[C@@]1(O)CC[C@H]2[C@@H]3C[C@H](C)C4=CC(=O)CC[C@]4(C)[C@H]3CC[C@@]21C [compound 30, 17α-hydroxy-6α-methylprogesterone]
- fold reduction of activity relative to 17α-hydroxyprogesterone (CatSper [1]; addition of a 6α-methyl group): 47 fold
- pEC50, calcium influx, Steroid Alone (CatSper [1]; human sperm, mean ±SD): 6.33 ± 0.10
- Emax, %, Steroid Alone (CatSper [1]): 96%

Compound: C[C@]12CCC(=O)C=C1[C@@H]1C[C@@H]1[C@H]1[C@@H]3[C@@H]4C[C@@H]4[C@@]4(CCC(=O)O4)[C@@]3(C)CC[C@@H]12 [compound 31, drospirenone]
- EC50 (CatSper [1]; [6]): 0.525 µM
- Emax (CatSper [1]): 115%

Compound: CC(=O)[C@@]1(O)CC[C@H]2[C@@H]3CCC4=CC(=O)CCC4=C3[C@@H](c3ccc(N(C)C)cc3)C[C@@]21C [compound 32, ulipristal]
- EC50 (CatSper [1]; [6]): 3.55 µM
- Emax (CatSper [1]): 106%

Compound: CC#C[C@]1(O)CC[C@H]2[C@@H]3CCC4=CC(=O)CCC4=C3[C@@H](c3ccc(N(C)C)cc3)C[C@@]21C [compound 33, mifepristone (RU-486)]
- EC50 (CatSper [1]; [6]): 4.68 µM
- Emax (CatSper [1]): 109%

Compound: CC(=O)O[C@]1(C(C)=O)CC[C@H]2[C@@H]3CCC4=CC(=O)CCC4=C3[C@@H](c3ccc(N(C)C)cc3)C[C@@]21C [compound 34, ulipristal acetate]
- EC50 (CatSper [1]; [6]): > 10 µM
- Emax (CatSper [1]): 27%

Compound: C=C1C[C@H]2[C@@H]3CCC4=CC(=O)CC[C@@H]4[C@H]3CC[C@]2(C)[C@@]1(OC(C)=O)C(C)=O [compound 35, segesterone acetate]
- pEC50, calcium influx, Steroid Alone (CatSper [1]; human sperm, mean ±SD): <5
- Emax, %, Steroid Alone (CatSper [1]): 57%

Compound: C[C@]12CC[C@H]3[C@@H](CCC4=CC(=O)CC[C@@]43C)[C@@H]1CC[C@@H]2O [compound 36, testosterone]
- EC50 (CatSper [1]): 0.219 µM
- Emax (CatSper [1]): 114%

Compound: C[C@]12CC[C@@H]3c4ccc(O)cc4CC[C@H]3[C@@H]1CC[C@@H]2O [compound 37, 17β-estradiol]
- EC50 (CatSper [1]; [6]): 0.295 µM
- Emax (CatSper [1]): 94%

Compound: C[C@H]1C[C@]2(C)[C@@H](O)CC[C@H]2[C@@H]2CCC3=CC(=O)CC[C@@H]3[C@H]21 [compound 38, 11β-methyl-19-nortestosterone]
- pEC50, calcium influx, Steroid Alone (CatSper [1]; human sperm, mean ±SD): 6.37 ± 0.32
- Emax, %, Steroid Alone (CatSper [1]): 85%

Compound: C[C@@H]1CC2=CC(=O)CC[C@@H]2[C@H]2CC[C@]3(C)[C@@H](O)CC[C@H]3[C@@H]21 [compound 39, 7α-methyl-19-nortestosterone]
- pEC50, calcium influx, Steroid Alone (CatSper [1]; human sperm, mean ±SD): 6.25 ± 0.37
- Emax, %, Steroid Alone (CatSper [1]): 86%

Compound: C[C@@H]1CC2=CC(=O)CC[C@@H]2[C@@H]2[C@@H]1[C@@H]1CC[C@H](O)[C@@]1(C)C[C@@H]2C [compound 40, 7α,11β-dimethylandrolone]
- pEC50, calcium influx, Steroid Alone (CatSper [1]; human sperm, mean ±SD): 6.06 ± 0.49
- Emax, %, Steroid Alone (CatSper [1]): 80%

Compound: C[C@H]1C[C@]2(C)[C@@H](O)CC[C@H]2[C@H]2[C@H]1[C@H]1CCC(=O)C=C1C[C@@H]2C [compound 41, 7β,11β-dimethylandrolone]
- pEC50, calcium influx, Steroid Alone (CatSper [1]; human sperm, mean ±SD): 5.41 ± 0.24
- Emax, %, Steroid Alone (CatSper [1]): 42%

Compound: COCC(=O)O[C@]1(CCN(C)CCCc2nc3ccccc3[nH]2)CCc2cc(F)ccc2[C@@H]1C(C)C [mibefradil]
- calcium influx elicited by the blocker itself (CatSper [1]; ML218 up to 100 µM, mibefradil at higher concentrations): we did not observe a mibefradil-induced calcium influx
- block of calcium influx for all modes of channel opening (CatSper [4]; blocker 30 µM): completely blocked influx
- IC50 (CatSper [4]; [11]): 8.32 µM
- IC50 (CatSper [4]; [12]): 8.13 µM
- concentration that completely ablated total and progressive motility (human sperm; CASA, human sperm): 30 µM
- concentration that completely ablated HAM (human sperm; HAM induced with 100 nM PROG or 100 nM PGE1, 4 hours, capacitating conditions): 10 µM
